Test results reported in ChEMBL document CHEMBL3758120, “Synthesis and Mechanism Studies of 1,3-Benzoazolyl Substituted Pyrrolo[2,3-b]pyrazine Derivatives as Nonintercalative Topoisomerase II Catalytic Inhibitors” (J Med Chem, 2016).
Active and inactive are the calls of the source. The rule behind the calls is not given here.

Legend:
HL-60 [1] = assay: Induction of apoptosis in human HL60 cells assessed as viable cells at 0.25 uM after 24 hrs by annexin V-FITC/propidium iodide staining-based flow cytometric analysis (reference value: 97.75%); type: functional; settings: HL-60, 24 h, read-out: Activity
In short: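 HL-60 cells at 5.0 × 10^5 cells/ml treated for 12 h (0.5–2 μM) or 24 h (0.25–1 μM), washed twice in cold PBS, resuspended in binding buffer, stained with annexin V-FITC and propidium iodide for 15 min in the dark, analysed by flow cytometry within 1 h; quadrants define live, early and late apoptotic cells. Three repeats.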

HL-60 [2] = assay: Induction of apoptosis in human HL60 cells assessed as dead cells at 0.25 uM after 24 hrs by annexin V-FITC/propidium iodide staining-based flow cytometric analysis (reference value: 0.12%); type: functional
[3] = target: T1, DNA topoisomerase 2-alpha (Homo sapiens, UniProt P11388); settings: HL-60, 5 uM
T1 sequence (P11388 whole entry): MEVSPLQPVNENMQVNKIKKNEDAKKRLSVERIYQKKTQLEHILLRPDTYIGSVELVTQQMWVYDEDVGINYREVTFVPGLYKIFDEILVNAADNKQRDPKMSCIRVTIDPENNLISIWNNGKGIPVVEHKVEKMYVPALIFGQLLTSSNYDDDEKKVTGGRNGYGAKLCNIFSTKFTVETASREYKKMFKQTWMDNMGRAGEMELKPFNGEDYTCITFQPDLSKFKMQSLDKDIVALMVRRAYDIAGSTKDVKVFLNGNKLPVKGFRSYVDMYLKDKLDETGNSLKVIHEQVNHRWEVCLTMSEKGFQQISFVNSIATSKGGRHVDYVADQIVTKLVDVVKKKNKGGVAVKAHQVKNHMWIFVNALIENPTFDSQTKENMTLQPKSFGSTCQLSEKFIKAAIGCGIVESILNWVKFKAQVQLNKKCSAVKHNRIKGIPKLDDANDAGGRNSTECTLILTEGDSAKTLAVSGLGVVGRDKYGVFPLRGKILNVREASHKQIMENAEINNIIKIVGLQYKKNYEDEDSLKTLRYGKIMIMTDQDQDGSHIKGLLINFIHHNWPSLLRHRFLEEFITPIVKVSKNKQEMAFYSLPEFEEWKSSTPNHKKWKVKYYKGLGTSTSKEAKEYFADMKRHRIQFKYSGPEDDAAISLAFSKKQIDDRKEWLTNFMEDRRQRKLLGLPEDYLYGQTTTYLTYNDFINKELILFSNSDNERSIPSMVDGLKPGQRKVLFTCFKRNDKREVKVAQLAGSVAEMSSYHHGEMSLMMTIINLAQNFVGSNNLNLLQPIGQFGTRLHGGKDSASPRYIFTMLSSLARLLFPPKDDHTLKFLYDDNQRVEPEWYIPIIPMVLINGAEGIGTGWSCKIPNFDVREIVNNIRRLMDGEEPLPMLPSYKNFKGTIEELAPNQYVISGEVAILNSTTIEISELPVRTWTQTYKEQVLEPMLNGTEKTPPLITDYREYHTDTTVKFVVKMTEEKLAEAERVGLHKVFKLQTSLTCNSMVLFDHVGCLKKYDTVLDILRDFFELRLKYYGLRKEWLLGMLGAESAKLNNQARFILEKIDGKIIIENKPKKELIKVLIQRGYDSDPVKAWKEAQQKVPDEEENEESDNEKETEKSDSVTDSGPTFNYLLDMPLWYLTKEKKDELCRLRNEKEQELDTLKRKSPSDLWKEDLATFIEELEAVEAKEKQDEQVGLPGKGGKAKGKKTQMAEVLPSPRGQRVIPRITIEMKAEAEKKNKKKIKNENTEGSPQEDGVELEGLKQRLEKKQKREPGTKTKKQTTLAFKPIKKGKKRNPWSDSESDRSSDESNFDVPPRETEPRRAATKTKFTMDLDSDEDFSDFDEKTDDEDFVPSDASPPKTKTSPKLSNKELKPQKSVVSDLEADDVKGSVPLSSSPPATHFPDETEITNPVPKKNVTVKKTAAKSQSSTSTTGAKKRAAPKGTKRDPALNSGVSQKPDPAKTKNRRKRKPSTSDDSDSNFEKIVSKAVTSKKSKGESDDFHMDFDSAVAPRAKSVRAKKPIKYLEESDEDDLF

Escherichia coli = assay: Binding affinity to Escherichia coli pBR322 DNA assessed as intercalation of pBR322 DNA at 0.1 to 100 uM by fluorescence based ethidium bromide displacement assay
In short: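 Increasing concentrations added to 20 nM pBR322 plasmid with 2.5 μM ethidium bromide in 10 mM HEPES pH 7.9, 100 mM KCl, 5 mM MgCl2, 0.1 mM EDTA. Fluorescence emission spectra recorded (excitation 510 nm, emission max 595 nm) at each concentration; mAMSA used as intercalating reference.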

Calf thymus DNA = assay: Binding affinity to calf thymus DNA by UV-visible spectrophotometric analysis; type: nucleic-acid assay; settings: Bos taurus
In short: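 Compound fixed at 5 μM in DPBS pH 7.4 with 1% DMSO, titrated with CT-DNA (0–25 μM; concentration from A260, ε 13 200 M(bp)⁻¹cm⁻¹; A260/280 1.8–1.9). After 20 min equilibration at room temperature, absorption spectra recorded over 300–500 nm.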

[4] = target: T1, DNA topoisomerase 2-alpha; assay: Inhibition of purified human topoisomerase 2-mediated relaxation of supercoiled pBR322 DNA at 50 uM incubated for 30 mins in presence of 4 mM ATP by agarose gel electrophoresis
In short: (§1)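 Reactions contained 0.2 μg supercoiled pBR322 in 50 mM Tris-HCl pH 8.0, 150 mM NaCl, 10 mM MgCl2, 0.5 mM DTT, 30 μg/ml BSA, normally 2 mM ATP (1, 2 or 4 mM in ATP-competition runs). Started with 1 U human Topo II, 30 min at 37 °C, stopped with sarcosyl buffer, run on 1% agarose 1.5 h at 75 V, gel-stained and imaged under UV.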

[5] = target: T1, DNA topoisomerase 2-alpha; assay: Inhibition of purified human topoisomerase 2-mediated relaxation of supercoiled pBR322 DNA at 50 uM incubated for 30 mins in presence of 1 mM ATP by agarose gel electrophoresis; in short: as §1
[6] = target: T1, DNA topoisomerase 2-alpha; settings: HL-60, 5 uM; remark: listed apart in the source

CCN(CC)CCCCn1c(N)c(-c2nc3ccccc3[nH]2)c2nc(C#N)c(C#N)nc21
viability at 0.25 µM (HL-60 [1]): 99.2%
Activity (HL-60 [2]): 0.07%

CN(C)CCCCn1c(N)c(-c2nc3ccccc3[nH]2)c2nc(C#N)c(C#N)nc21
inhibition [3]: Active
viability at 0.25 µM (HL-60 [1]): 99%
inhibition (Escherichia coli): inactive
Kb (Calf thymus DNA): 2.8 ×10⁵ /M
IC50 [4]: 16.5 µM
IC50 [5]: 0.9 µM
Activity (HL-60 [2]): 0.03%
inhibition [6]: inactive
